How the values were obtained:
[1] = molecular target: T1, Sodium-dependent dopamine transporter (Homo sapiens, UniProt Q01959); test: Displacement of [3H]WIN35428 from human DAT after 2 hrs by liquid scintillation counting analysis
Method in brief: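 Competition binding on human DAT membranes (12.7 µg protein/unit) in 100 mM NaCl, 50 mM Tris-HCl pH 7.4, with [3H]WIN 35,428 added as a 3 nM solution. Nonspecific binding defined with 10 µM GBR 12909. After 2 h incubation, bound label is pelleted at about 40,000g, washed twice with ice-cold buffer and counted by β-scintillation. IC50 and Ki come from competition plots, three assays each in triplicate.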

[2] = molecular target: T2, Sodium-dependent serotonin transporter (Homo sapiens, UniProt P31645); test: Displacement of [3H][…] from human SERT after 2 hrs by liquid scintillation counting analysis
[3] = Lipophilicity, log D of the compound; type: physicochemical; conditions: octanol/water
Method in brief: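 HPLC method on a short polymeric ODP-50 column, with toluene and triphenylene co-injected as standards of known logD and k'. A linear gradient runs from 10% MeOH/90% 25 mM phosphate buffer to 100% methanol over 9.4 min at 1.5 mL/min.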

[4] = molecular target: T3, Sodium-dependent noradrenaline transporter (Homo sapiens, UniProt P23975); test: Displacement of [3H][…] from human NET after 2 hrs by liquid scintillation counting analysis
Homo sapiens [5] = species on record: Homo sapiens; test: Selectivity ratio of Ki for human SERT to Ki for human DAT
Method in brief: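 Ratio of Ki values from competition binding on human SERT membranes ([3H]imipramine) and human DAT membranes ([3H]WIN 35,428). Both were measured in 100 mM NaCl, 50 mM Tris-HCl pH 7.4 with 2 h incubation and scintillation counting.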

Homo sapiens [6] = species on record: Homo sapiens; test: Selectivity ratio of Ki for human NET to Ki for human DAT
Method in brief: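 Ratio of Ki values from competition binding on human NET membranes ([3H]nisoxetine) and human DAT membranes ([3H]WIN 35,428). Both were measured in 100 mM NaCl, 50 mM Tris-HCl pH 7.4 with 2 h incubation and scintillation counting.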

[7] = molecular target: T1, Sodium-dependent dopamine transporter; test: Binding affinity to DAT (unknown origin)
Method in brief: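 Competition binding on human DAT-expressing membranes (12.7 µg protein/unit) in 50 mM Tris-HCl, 100 mM NaCl, pH 7.4. The radioligand was ³H-WIN 35,428, added from a 3 nM solution. Non-specific binding was defined with 10 µM GBR 12909. After 2 h incubation, membranes were pelleted at about 40,000g and washed with ice-cold buffer, then counted by β-scintillation. IC50/Ki came from competition plots: three assays, each in triplicate.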

[8] = molecular target: T2, Sodium-dependent serotonin transporter; test: Binding affinity to SERT (unknown origin)
Method in brief: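 Human SERT membranes (9 µg protein/unit) in 100 mM NaCl, 50 mM Tris-HCl pH 7.4, with [3H]imipramine as radioligand. Run as the DAT competition assay: 2 h incubation, centrifugation at about 40,000g and β-scintillation counting. IC50 and Ki are derived from competition plots.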

[9] = molecular target: T3, Sodium-dependent noradrenaline transporter; test: Binding affinity to NET (unknown origin)
Method in brief: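 Human NET membranes (3 µg protein/unit) in 100 mM NaCl, 50 mM Tris-HCl pH 7.4, with [3H]nisoxetine as radioligand. Run as the DAT competition assay: 2 h incubation, centrifugation at about 40,000g and β-scintillation counting. IC50 and Ki are derived from competition plots.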

[10] = Metabolic stability in human plasma assessed as compound remaining after 1 hr by radio-HPLC analysis; type: ADME, cell-free; conditions: read-out: Stability
Method in brief: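 Radiotracer (10 µL) incubated in 500 µL pooled Li-heparin human plasma at 37 °C for up to 60 min, with ethanol kept at or below 2% final. Aliquots are quenched with one volume of ice-cold MeOH/ACN (10/1) and centrifuged (23,000g, 4 min, 5 °C). Supernatants are analysed by radio-HPLC for percent […].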

CES1b/CES1c/CES2 = test: Metabolic stability assessed as human CES1b/CES1c/CES2-mediated hydrolysis measuring compound remaining after 60 mins by radio-HPLC analysis; type: ADME; conditions: human carboxylesterases CES1b, CES1c and CES2, read-out: Stability
Method in brief: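 A 1/1/1 mixture (20 µL) of human CES1b, CES1c and CES2 (each 5 mg/mL) is diluted with 270 µL phosphate buffer pH 7.4. Radiotracer (6 µL) is incubated in it, quenched with MeOH/ACN (10/1) and centrifuged. Supernatants are analysed by radio-HPLC for percent intact tracer.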

[11] = Drug metabolism in human liver microsomes after 1 hr by radio-HPLC analysis relative to control; type: ADME; conditions: read-out: Drug metabolism
Method in brief: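 Pooled human liver microsomes are preincubated 5 min at 37 °C in pH 7.4 phosphate buffer with an NADPH-generating system. Formulated radiotracer (6 µL) is then added in 300 µL final volume, with ethanol at or below 2%. Incubations are quenched with one volume MeOH/ACN (10/1), vortexed and centrifuged. Supernatants are analysed by radio-HPLC for percent intact tracer.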

T1 sequence (Q01959 whole entry): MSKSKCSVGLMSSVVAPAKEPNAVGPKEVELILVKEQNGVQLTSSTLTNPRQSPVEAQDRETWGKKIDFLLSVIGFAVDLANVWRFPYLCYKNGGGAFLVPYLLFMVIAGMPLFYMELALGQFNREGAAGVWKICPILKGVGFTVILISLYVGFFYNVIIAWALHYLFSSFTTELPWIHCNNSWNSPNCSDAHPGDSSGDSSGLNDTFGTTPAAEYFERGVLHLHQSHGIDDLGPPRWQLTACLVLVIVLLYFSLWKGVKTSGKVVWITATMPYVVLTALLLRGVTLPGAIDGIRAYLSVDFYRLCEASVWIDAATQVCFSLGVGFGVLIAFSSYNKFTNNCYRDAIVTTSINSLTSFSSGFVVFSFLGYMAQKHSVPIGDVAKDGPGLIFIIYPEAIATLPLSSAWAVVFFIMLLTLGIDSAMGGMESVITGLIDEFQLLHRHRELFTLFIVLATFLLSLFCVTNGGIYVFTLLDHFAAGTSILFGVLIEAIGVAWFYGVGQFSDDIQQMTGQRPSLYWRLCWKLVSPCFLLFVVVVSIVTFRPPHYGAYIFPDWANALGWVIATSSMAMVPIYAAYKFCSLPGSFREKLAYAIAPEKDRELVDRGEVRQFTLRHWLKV
T2 sequence (P31645 whole entry): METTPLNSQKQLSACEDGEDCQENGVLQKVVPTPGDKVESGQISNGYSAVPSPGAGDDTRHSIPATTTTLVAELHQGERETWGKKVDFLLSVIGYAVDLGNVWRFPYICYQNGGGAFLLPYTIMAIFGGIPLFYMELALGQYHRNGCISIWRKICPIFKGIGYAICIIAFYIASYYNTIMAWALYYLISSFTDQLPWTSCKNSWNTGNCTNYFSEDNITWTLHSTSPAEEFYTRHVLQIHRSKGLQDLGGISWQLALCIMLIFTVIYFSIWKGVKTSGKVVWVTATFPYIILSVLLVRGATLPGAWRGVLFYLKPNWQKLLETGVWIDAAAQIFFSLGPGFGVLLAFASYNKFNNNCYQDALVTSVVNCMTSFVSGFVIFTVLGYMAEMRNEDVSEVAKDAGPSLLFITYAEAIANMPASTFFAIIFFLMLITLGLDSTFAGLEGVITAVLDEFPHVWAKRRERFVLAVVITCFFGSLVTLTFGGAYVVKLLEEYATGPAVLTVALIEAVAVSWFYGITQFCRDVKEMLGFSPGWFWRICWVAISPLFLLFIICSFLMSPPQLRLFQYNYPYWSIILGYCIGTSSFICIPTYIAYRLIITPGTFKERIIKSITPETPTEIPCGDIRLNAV
T3 sequence (P23975 whole entry): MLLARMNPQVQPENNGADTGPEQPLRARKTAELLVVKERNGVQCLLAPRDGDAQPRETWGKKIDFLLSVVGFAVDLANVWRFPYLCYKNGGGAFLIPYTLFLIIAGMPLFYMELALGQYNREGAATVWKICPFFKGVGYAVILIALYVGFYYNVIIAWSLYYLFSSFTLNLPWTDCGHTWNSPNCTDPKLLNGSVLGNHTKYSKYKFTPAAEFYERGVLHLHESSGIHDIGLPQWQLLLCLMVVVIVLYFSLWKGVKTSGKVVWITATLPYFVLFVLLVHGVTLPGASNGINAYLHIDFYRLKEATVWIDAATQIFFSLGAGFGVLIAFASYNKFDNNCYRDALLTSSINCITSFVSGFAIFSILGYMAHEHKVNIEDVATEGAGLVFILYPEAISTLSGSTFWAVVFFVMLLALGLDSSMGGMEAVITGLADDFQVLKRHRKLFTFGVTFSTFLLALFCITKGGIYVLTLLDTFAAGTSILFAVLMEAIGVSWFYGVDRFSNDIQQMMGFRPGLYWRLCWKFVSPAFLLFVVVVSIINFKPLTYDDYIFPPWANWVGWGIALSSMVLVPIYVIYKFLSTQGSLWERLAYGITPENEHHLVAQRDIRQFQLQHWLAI

Row | Compound | Ki [1] | Ki [2] | logD [3] | Ki [4] | Ratio Ki (Homo sapiens [5]) | Ratio Ki (Homo sapiens [6]) | Ki [7] | Ki [8] | Ki [9] | remaining at 1 h [10] | remaining at 1 h (CES1b/CES1c/CES2) | metabolised at 1 h [11]
1 | O=C(O)[C@H]1[C@@H](c2ccc(I)cc2)C[C@@H]2CC[C@H]1N2C/C=C/I | 0.037 µM | 0.0714 µM | 0.8 | 0.785 µM | – | – | – | – | – | – | – | –
2 | O=C(OCCF)[C@H]1[C@@H](c2ccc(I)cc2)C[C@@H]2CC[C@H]1N2C/C=C/I | 0.00133 µM | 0.0024 µM | 5.39 | 0.153 µM | 1.8 | 115 | – | – | – | – | – | –
3 | COC(=O)[C@H]1[C@@H](c2ccc(I)cc2)C[C@@H]2CC[C@H]1N2C | – | – | – | – | – | – | 0.00634 µM | 0.0292 µM | 0.0328 µM | – | – | –
4 | COC(=O)[C@H]1[C@@H](c2ccc(I)cc2)C[C@@H]2CC[C@H]1N2C/C=C/I | 0.00172 µM | 0.0015 µM | 5.29 | 0.02 µM | – | 11 | – | – | – | 100% | 92% | 46.4%
5 | O=C(OCC[18F])[C@H]1[C@@H](c2ccc(I)cc2)C[C@@H]2CC[C@H]1N2C/C=C/I | – | – | – | – | – | – | – | – | – | 100% | 92% | 71.6%
6 | COC(=O)[C@H]1[C@@H](c2ccc(C)cc2)C[C@@H]2CC[C@H]1N2C/C=C/I | – | – | – | – | – | – | – | 0.5 µM | > 1 µM | – | – | –

Source: ChEMBL document CHEMBL3102763, “Synthesis, radiosynthesis and first in vitro evaluation of novel PET-tracers for the dopamine transporter: [(11)C]IPCIT and [(18)F]FE@IPCIT” (Bioorg Med Chem, 2013)
